# Source: PubChem BioAssay
# Rows were chosen to be rich in hits. Some 1.6% of all compounds tested hit in one or more screens of this group.
# PG9 Ab binder: binders of HIV-1 gp120 antibody PG9, primary screen, biochemical, TR-FRET. inhibition, % at 6.7 µM. HIV-1 gp120 / PG9 antibody interaction. TR-FRET gp120-PG9 antibody binding. 360,000 tested, 0.43% active. AID 624416, 2012; in the data active means inhibition above about 8.5%
# NR2E3 ag-1: NR2E3 agonists in two-hybrid cells, primary screen, cell-based, luminescence, CHO-S, Gal4-NCOR/VP16-NR2E3 | Photoreceptor-specific nuclear receptor (Homo sapiens), Q9Y5X4 | 360,000 tested, 0.35% active | luciferase | inhibition of corepressor binding, % at 3.98 µM;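 active means inhibition above the mean of all tested compounds plus 3 SD, cut at about 70% in these data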;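 further: 0% = DMSO with NR2E3 transfected cells and 100% = cells lacking NR2E3 construct; higher means lower luciferase signal from less NR2E3 corepressor binding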
# NR1D1 modulator: modulators of Rev-erb alpha DNA binding, primary screen, biochemical, FITC-DNA, fluorescence polarization, uHTS; Nuclear receptor subfamily 1 group D member 1 (Homo sapiens), P20393; Rev-erbα–FITC-DNA binding, 90 min; activity, % at 10 µM; 370,000 tested, 0.79% active; AID 1259318, 2017;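 active means activity above about 14%, limit read from the data; passing the limit was not always enough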;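 further: 0% = DMSO wells with 35 nM protein and 100% = DMSO wells with 750 nM protein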
# Target sequence (P20393 whole entry, looked up): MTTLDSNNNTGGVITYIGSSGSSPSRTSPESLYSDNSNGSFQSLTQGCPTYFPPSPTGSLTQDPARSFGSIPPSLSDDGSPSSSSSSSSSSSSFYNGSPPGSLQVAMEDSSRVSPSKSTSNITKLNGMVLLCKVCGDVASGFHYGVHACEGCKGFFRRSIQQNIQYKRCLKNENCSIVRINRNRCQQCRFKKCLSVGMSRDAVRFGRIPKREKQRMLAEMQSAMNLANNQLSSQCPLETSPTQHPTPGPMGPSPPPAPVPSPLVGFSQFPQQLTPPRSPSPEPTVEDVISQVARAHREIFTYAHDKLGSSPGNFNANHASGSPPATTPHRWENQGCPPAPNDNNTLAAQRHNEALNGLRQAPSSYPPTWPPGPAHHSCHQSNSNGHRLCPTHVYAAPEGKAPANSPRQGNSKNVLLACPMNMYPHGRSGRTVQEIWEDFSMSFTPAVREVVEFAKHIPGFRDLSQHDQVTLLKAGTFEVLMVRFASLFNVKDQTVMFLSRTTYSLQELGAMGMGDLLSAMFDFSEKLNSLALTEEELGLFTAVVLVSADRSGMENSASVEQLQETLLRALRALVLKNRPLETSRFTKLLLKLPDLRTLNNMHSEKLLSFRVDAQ
# PKA-R1A activ: activators of PKA-R1A holoenzyme, primary screen, biochemical, fluorescence polarization, Cy5-IP20, bovine R1A, mouse PKAc | PKA-R1A dissociation; scaled: DMSO 0%, 113 µM cGMP 100% | activation, % at 11.4 µM | cAMP-dependent protein kinase type I-alpha regulatory subunit (Bos taurus) + … | 340,000 tested, 0.083% active | AID 504707, 2011;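 active means percent activation above the mean of all tested compounds plus 3 SD, cut at about 19% in these data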;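 further: higher means more PKAc released from R1A so a rise in polarization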
# PKA-R2B activ: activators of PKA-R2B holoenzyme, primary screen, biochemical, fluorescence polarization, Cy5-IP20, human. cAMP-dependent protein kinase catalytic subunit beta (Homo sapiens) + cAMP-dependent …. PKA-R2B holoenzyme dissociation; R2B truncated from residue 108, S112A mutant; 0% DMSO only, 100% 113 µM cGMP. activation, % at 11.4 µM. 340,000 tested, 0.079% active. AID 504700, 2011;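 active means activation above a cutoff set at the mean over all compounds plus 3 SD, cut at about 18% in these data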;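 further: higher means more holoenzyme dissociation and a rise in polarization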
# NR2E3 ag-2: inhibitors of NR2E3-RetCOR corepressor binding, primary screen, NR2E3 agonist project, biochemical, TR-FRET, GST-NR2E3, biotin-RetCOR | 1536-well | AID 2300, 2010 | 320,000 tested, 0.12% active | Photoreceptor-specific nuclear receptor (Homo sapiens), Q9Y5X4 | inhibition of corepressor binding, % at 4.78 µM;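 active means percent inhibition above the cutoff of mean plus 3 SD of all tested compounds, set per screening campaign, cut at about 20% in these data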;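 further: 0% = DMSO wells and 100% = biotin wells as full block of FRET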
#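 Material: NR2E3–RetCOR corepressor complex | Quantity: 1.35 nM GST-tagged NR2E3 final | Schedule: 5 h at 4 °C | Replication: Singlicate compound wells | Reagent: RetCOR corepressor, biotinylated, 7 nM | Controls: Biotin wells as high control, 0.6% DMSO wells as low control | Signal: TR-FRET, Eu(K)-anti-GST donor, streptavidin-D2 acceptor, ex 340, em 617/671 nm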
# NR2E3 ag conf: NR2E3 agonist confirmation in cells, cell-based, luminescence, CHO-S two-hybrid; AID 624378, 2012; 2,300 tested, 51% active; CHO-S mammalian two-hybrid NR2E3-NCOR, luciferase luminescence; shares compounds with NR2E3 ag-1; inhibition, % at 3.98 µM;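 active means average inhibition above a cutoff equal to the mean inhibition of all tested compounds plus one SD, cut at about 70% in these data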;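 further: 0% = DMSO in NR2E3 cells and 100% = DMSO in cells lacking NR2E3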
# GAL4-VP16 luc: GAL4-VP16 reporter modulators, confirmation, counter-screen for NR2E3 agonist project, cell-based, luminescence, CHO-S, high throughput | shares compounds with NR2E3 ag-1 | CHO-S GAL4-VP16 luciferase reporter | inhibition, % at 3.98 µM | 2,300 tested, 29% active | AID 624379, 2012;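 active means mean inhibition above a cutoff equal to the average over all tested compounds plus one standard deviation, cut at about 70% in these data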;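 further: luciferase from a UAS reporter driven by GAL4-VP16 transactivation; 0% = DMSO with VP16-transfected cells and 100% = DMSO with cells lacking VP16; higher means less reporter light so more repression of VP16 activity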
# Starred values were filed as active, the others as inactive; . = no result shown.
SMILES,PG9 Ab binder,NR2E3 ag-1,NR1D1 modulator,PKA-R1A activ,PKA-R2B activ,NR2E3 ag-2,NR2E3 ag conf,GAL4-VP16 luc
NC(Cc1ccc(Cl)cc1)c1csc(Nc2ncccn2)n1 (stereo not drawn),0.3,58.1,5.2,.,.,.,51.4,27.7
NC(Cc1ccc(F)cc1)c1csc(Nc2ncccn2)n1 (stereo not drawn),-0.2,50.5,-6.4,.,.,.,21.8,-6.6
COC(=O)C1=C(c2ccc(-c3ccccc3)c(F)c2)C[C@@H]2CC[C@H]1N2C(=O)N1CCCC1,-1.8,70.6*,-1.5,0.7,-4.7,1.9,53.7,56.2
CC1CCOC(=O)C=CC=CC(=O)OC2CC3OC4C5OC5(C)C(O)CC4(COC(=O)C1O)C2(C)C31CO1 (stereo not drawn),-0.5,102.4*,3.0,9.0,9.1,.,99.0*,98.9*
NC(=O)c1cn(C2OC(CO)C(O)C2O)c2ncnc(N)c12 (stereo not drawn),-1.0,101.4*,-1.2,10.8,8.9,-0.6,99.1*,98.6*
CC(C)(O)/C=C/C(=O)C(C)(O)C1C(O)CC2(C)C3CC=C4C(C=C(O)C(=O)C4(C)C)C3(C)C(=O)CC12C (stereo not drawn),0.8,78.5*,0.9,8.8,-8.3,.,46.8,57.2
C=CCN(CC#CCO)Cc1ccc(OC)cc1OC,.,.,-0.3,.,.,.,.,.
COC(=O)C1CN(C#N)N(c2ccc(Cl)cc2)C12c1ccccc1-c1ccccc12 (stereo not drawn),.,80.2*,.,3.9,-3.0,0.4,91.6*,62.9
CC1CC(C)(O)CC(C(O)CC2CC(=O)NC(=O)C2)C1=O (stereo not drawn),-0.7,100.4*,5.0,-6.6,1.4,.,100.1*,98.7*
Cc1cc(N2CCNC[C@H]2C)ccc1N1CC[C@H](O)C1,0.8,.,-5.1,.,.,.,.,.
COC(=O)C1=C(c2ccc(-c3ccccc3)c(F)c2)C[C@@H]2CC[C@H]1N2C(=O)N1CCCCC1,-1.5,36.9,-3.0,0.9,-14.4,2.2,.,.
C[C@@H]1O[C@@H](O[C@H]2C[C@@H](O)[C@]3(CO)C4C(CC[C@]3(O)C2)[C@@]2(O)CC[C@H](C3=CC(=O)OC3)[C@@]2(C)C[C@H]4O)[C@H](O)[C@H](O)[C@H]1O (stereo partly drawn),.,.,1.6,.,.,.,.,.
COP(=O)(OC)C(C)NC(=O)OCc1ccccc1 (stereo not drawn),.,.,5.2,.,.,.,.,.
C=C1C(=O)O[C@H]2[C@H]1[C@H](OC(=O)CC(=O)O[C@@H]1C[C@@H](C)[C@@H]3C=CC(=O)[C@@]3(C)[C@H]3OC(=O)C(=C)[C@H]13)C[C@@H](C)[C@H]1C=CC(=O)[C@]12C,-1.6,78.1*,6.4,-5.1,2.1,-0.1,88.9*,73.2*
N#Cc1c(Br)n(C2OC(CO)C(O)C2O)c2ncnc(N)c12 (stereo not drawn),0.0,42.7,1.3,10.9,-6.8,.,.,.
C=CCC1(C(C)CCC)C(=O)N=C(S)NC1=O (stereo not drawn),.,.,6.5,.,.,.,.,.
O=C(NCCN1CCC2(CC1)C(=O)NCN2c1ccccc1)c1ccc2ccccc2c1,-1.6,.,4.2,.,.,.,.,.
CC1=CC2OC3CC4OC(=O)C=CC=CC(C(C)O)OCC(O)C5(C)OC5C(=O)OCC2(CC1O)C4(C)C31CO1 (stereo not drawn),2.6,101.8*,-2.6,-6.4,-12.5,.,97.8*,98.4*
O=C1CN=C(c2ccccc2Cl)c2cc([N+](=O)[O-])ccc2N1,.,.,8.3,.,.,.,.,.
CCN1C[C@@]2(COC)C3[C@@H](OC)[C@H]4[C@@H]1[C@]3(C(OC)C[C@H]2O)C1C[C@@]2(O)[C@H](OC(=O)c3ccccc3)C1[C@]4(OC(C)=O)[C@@H](O)[C@@H]2OC (stereo partly drawn),.,.,-5.7,.,.,.,.,.
CC(C)C[C@@H](CN)CC(=O)O,.,.,0.0,.,.,.,.,.
COc1cc2cc(C(=O)N3CC(COS(C)(=O)=O)c4ccc(O)cc43)[nH]c2c(OC)c1OC (stereo not drawn),.,73.2*,.,-0.7,-5.8,.,99.8*,93.9*
CN1/C(=C\C=C\C2=[N+](C)c3ccc4ccccc4c3C2(C)C)C(C)(C)c2ccccc21,.,.,.,.,.,-4.0,.,.
C=C1[C@@H](C)C2[C@H](Cc3ccccc3)NC(=O)[C@]23[C@H](OC(C)=O)/C=C/[C@@](C)(O)C(=O)[C@@H](C)C/C=C/[C@H]3[C@@H]1O (stereo partly drawn),.,.,-6.3,.,.,.,.,.
CCN(CC)Cc1nccn1-c1ccc([N+](=O)[O-])cc1C(=O)c1ccccc1Cl,.,.,4.5,.,.,.,.,.
SMILES,PG9 Ab binder,NR2E3 ag-1,NR1D1 modulator,PKA-R1A activ,PKA-R2B activ,NR2E3 ag-2,NR2E3 ag conf,GAL4-VP16 luc
CCN1/C(=C/C=C/C2=[N+](CC)c3ccccc3C2(C)C)C(C)(C)c2ccccc21,4.1,103.8*,-34.0,0.6,-12.4,.,98.5*,94.1*
CC1=CC2OC3CC4OC(=O)C=CC=CC(=O)OCCC(C)C(O)C(=O)OCC2(CC1)C4(C)C31CO1 (stereo not drawn),0.1,103.2*,-1.4,-0.5,-12.0,.,100.6*,100.3*
N#Cc1cn(C2OC(CO)C(O)C2O)c2ncnc(N)c12 (stereo not drawn),-2.4,97.5*,-4.8,8.0,-9.2,.,99.6*,83.5*
CC(O)C1C=CC=CC(=O)OC2CC3OC4C5OC5(C)C(O)CC4(COC(=O)C(O)C(C)CCO1)C2(C)C31CO1 (stereo not drawn),-0.9,91.7*,5.3,1.1,0.0,.,94.2*,65.9
Nc1ccc(CC(N)c2csc(Nc3ncccn3)n2)cc1 (stereo not drawn),-0.1,-33.3,-0.4,.,.,.,.,.
C=C1C(=O)O[C@H]2C[C@@H](C)[C@@H]3C=CC(=O)[C@@]3(C)C[C@H]12,-1.8,.,0.5,.,.,-5.1,.,.
